We go through four compounds from ChEMBL document CHEMBL1125734, “Antioxidant activity of probucol and its analogues in hypercholesterolemic Watanabe rabbits” (1991).

Holding throughout (type): functional
The species entered for test [1] is Oryctolagus cuniculus. Nature of the test: Compound was evaluated for the ability to lower total serum cholesterol levels in 5 Watanabe heritable hyperlipidemic (WHHL) rabbits on day 0. In a few lines:
(§1)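 Modified WHHL rabbits (British half-lop × WHHL cross, homozygous LDL-receptor deficient), age 14 ± 1 weeks, fed 100 g/day rabbit chow repelleted with compound at 1% (wt/wt), content checked by HPLC; controls got plain chow (n = 10). Total serum cholesterol measured enzymatically on days 0, 28, 56 and 84; group mean ± SEM (mg/dL).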

Test [2] is filed under the species Oryctolagus cuniculus. Nature of the test: Compound was evaluated for the ability to lower total serum cholesterol levels in 5 Watanabe heritable hyperlipidemic (WHHL) rabbits on day 28. In short, it runs like this:
as §1

The species entered for test [3] is Oryctolagus cuniculus. Put plainly: Compound was evaluated for the ability to lower total serum cholesterol levels in 5 Watanabe heritable hyperlipidemic (WHHL) rabbits on day 56. In a few lines:
as §1

For test [4], the species on record is Oryctolagus cuniculus. Nature of the test: Compound was evaluated for the ability to lower total serum cholesterol levels in 5 Watanabe heritable hyperlipidemic (WHHL) rabbits on day 84. In short, it runs like this: as §1
The species named for test [5] is Oryctolagus cuniculus. Nature of the test: Compound concentration in low-density lipoprotein (LDL). In short, it runs like this:
(§2)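 Day-84 plasma (EDTA) from rabbits fed 1% drug in chow. LDL isolated by sequential ultracentrifugation at d = 1.019–1.063 g/mL, brought back to the original serum volume, and drug measured by HPLC. Molecules per particle calculated from LDL protein, taking apoB (mw 500 000) as one copy per particle. Mean ± SEM.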

For test [6], the species on record is Oryctolagus cuniculus. Put plainly: Prevention of Cu2+-induced lipid peroxidation of LDL. In a few lines:
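LDL (d 1.019–1.063 g/mL) isolated from each drug-fed rabbit at day 84 and dialyzed against PBS. Incubated with 5 μM CuSO4 (final) at 37 °C for 3 h; reaction stopped with EDTA. 50 μg LDL treated with TCA and 0.67% TBA at 90 °C for 30 min. TBARS read at 532 nm against an MDA standard curve (0–5 nmol).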

Test [7] is filed under the species Oryctolagus cuniculus. Nature of the test: Compound concentration in serum. In short, it runs like this: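 Rabbits fed 1% (wt/wt) drug in chow (100 g/day) for 84 days. Serum taken at sacrifice on day 84 and extracted with ether/ethanol; extract dried under N2, redissolved, and run on reverse-phase C18 HPLC in acetonitrile/water (85/15) at 1.5 mL/min with detection at 240 nm. Results given as μg/mL, mean ± SEM.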

For test [8], the species on record is Oryctolagus cuniculus. Nature of the test: % atherosclerotic lesions in WHHL rabbits. In short, it runs like this: (§3)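 WHHL rabbits (homozygous LDL-receptor deficient, British half-lop cross, 14 ± 1 weeks) fed 100 g/day chow containing 1% (wt/wt) drug for 84 days, then killed by iv pentobarbital. Aortas stained with Sudan IV; sudanophilic area in thoracic aorta quantified by digital image analysis from staining density. Values are percent lesion area per group.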

Test [9] can be described thus: Molar content of compound in low-density lipoprotein (LDL) was obtained from the ratio of molecules to that of LDL particles. In a few lines:
as §2

For test [10], the species on record is Oryctolagus cuniculus. Put plainly: Compound was evaluated for the ability to lower total serum cholesterol levels in 4 Watanabe heritable hyperlipidemic (WHHL) rabbits on day 0. In short, it runs like this: as §1
The species entered for test [11] is Oryctolagus cuniculus. Put plainly: Compound was evaluated for the ability to lower total serum cholesterol levels in 4 Watanabe heritable hyperlipidemic (WHHL) rabbits on day 28. In short, it runs like this: as §1
The species named for test [12] is Oryctolagus cuniculus. Nature of the test: Compound was evaluated for the ability to lower total serum cholesterol levels in 4 Watanabe heritable hyperlipidemic (WHHL) rabbits on day 56. In short, it runs like this: as §1
The species named for test [13] is Oryctolagus cuniculus. Nature of the test: Compound was evaluated for the ability to lower total serum cholesterol levels in 4 Watanabe heritable hyperlipidemic (WHHL) rabbits on day 84. In a few lines:
as §1

The species named for test [14] is Oryctolagus cuniculus. Nature of the test: Percent atherosclerotic lesions in WHHL rabbits. In short, it runs like this:
as §3

On to `CCCCC(C)(Sc1cc(C)c(O)c(C(C)(C)C)c1)Sc1cc(C)c(O)c(C(C)(C)C)c1`, for which the “Cholesterol Concentration” value amounted to 1005 mg/dL in the test filed under Oryctolagus cuniculus [1], 1042 mg/dL in the test listed under Oryctolagus cuniculus [2], 1079 mg/dL in the test listed under Oryctolagus cuniculus [3] and 1095 mg/dL in the test listed under Oryctolagus cuniculus [4]. The “Drug Conc (LDL)” value in the test listed under Oryctolagus cuniculus [5] worked out at 3 µg/mL. The compound further registered a Lipid peroxidation (nM MDA (mg LDL)-1) in the test filed under Oryctolagus cuniculus [6] of 33. Besides, the “Drug Conc (serum)” value in the test filed under Oryctolagus cuniculus [7] worked out at 6.4 µg/mL. This compound had a Lesion in the test listed under Oryctolagus cuniculus [8] of 81%. Moreover, in test [9], the Molar content (Molecules (LDL particle)-1) came to 0.7.
Take `CC(C)(C)c1cc(SCSc2cc(C(C)(C)C)c(O)c(C(C)(C)C)c2)cc(C(C)(C)C)c1O`: the “Cholesterol Concentration” value amounted to 890 mg/dL in the test listed under Oryctolagus cuniculus [1], 905 mg/dL in the test filed under Oryctolagus cuniculus [2], 766 mg/dL in the test listed under Oryctolagus cuniculus [3] and 734 mg/dL in the test filed under Oryctolagus cuniculus [4]. Besides, in the test listed under Oryctolagus cuniculus [5], the “Drug Conc (LDL)” value turned out to be 65 µg/mL. In addition, the Lipid peroxidation (nM MDA (mg LDL)-1) in the test listed under Oryctolagus cuniculus [6] was 16. Besides, in the test filed under Oryctolagus cuniculus [7], the “Drug Conc (serum)” value came out at 135 µg/mL. The compound also gave a Lesion in the test filed under Oryctolagus cuniculus [8] of 39%. In addition, in test [9], the Molar content (Molecules (LDL particle)-1) is 20.3.
On to `CCCC(C)(Sc1cc(C(C)(C)C)c(O)c(C(C)(C)C)c1)Sc1cc(C(C)(C)C)c(O)c(C(C)(C)C)c1`, for which, in the test listed under Oryctolagus cuniculus [5], the “Drug Conc (LDL)” value was determined as 23 µg/mL. The “Cholesterol Concentration” value came to 685 mg/dL in the test listed under Oryctolagus cuniculus [10], 885 mg/dL in the test listed under Oryctolagus cuniculus [11], 796 mg/dL in the test listed under Oryctolagus cuniculus [12] and 782 mg/dL in the test filed under Oryctolagus cuniculus [13]. Besides, the Lipid peroxidation (nM MDA (mg LDL)-1) in the test listed under Oryctolagus cuniculus [6] came to 30. In addition, the “Drug Conc (serum)” value in the test filed under Oryctolagus cuniculus [7] was found to be 42 µg/mL. Besides, the Lesion in the test listed under Oryctolagus cuniculus [8] was found to be 53%. Moreover, in [9], the Molar content (Molecules (LDL particle)-1) stood at 6.2.
For `CC(C)(Sc1cc(C(C)(C)C)c(O)c(C(C)(C)C)c1)Sc1cc(C(C)(C)C)c(O)c(C(C)(C)C)c1` [PROBUCOL], in the test filed under Oryctolagus cuniculus [5], the “Drug Conc (LDL)” value came to 41 µg/mL. Further, the “Cholesterol Concentration” value in the test listed under Oryctolagus cuniculus [10] was found to be 658 mg/dL; in the test filed under Oryctolagus cuniculus [11], 728 mg/dL; in the test filed under Oryctolagus cuniculus [12] it was 731 mg/dL; in the test filed under Oryctolagus cuniculus [13], 698 mg/dL. Moreover, in the test listed under Oryctolagus cuniculus [6], the Lipid peroxidation (nM MDA (mg LDL)-1) is 25. Also, in the test listed under Oryctolagus cuniculus [7], the “Drug Conc (serum)” value came to 56 µg/mL. The same compound registered a Lesion in the test listed under Oryctolagus cuniculus [14] of 47%. Besides, the Molar content (Molecules (LDL particle)-1) in test [9] turned out to be 11.3.
